# Results: ChEMBL document CHEMBL2021866, “Design, synthesis, and pharmacological evaluation of benzamide derivatives as glucokinase activators” (Bioorg Med Chem, 2012)
# pEC50: −log10 of the molar value.
# Molecular target: T1, Hexokinase-4 (Homo sapiens, UniProt P35557)
# T1 sequence (P35557 whole entry): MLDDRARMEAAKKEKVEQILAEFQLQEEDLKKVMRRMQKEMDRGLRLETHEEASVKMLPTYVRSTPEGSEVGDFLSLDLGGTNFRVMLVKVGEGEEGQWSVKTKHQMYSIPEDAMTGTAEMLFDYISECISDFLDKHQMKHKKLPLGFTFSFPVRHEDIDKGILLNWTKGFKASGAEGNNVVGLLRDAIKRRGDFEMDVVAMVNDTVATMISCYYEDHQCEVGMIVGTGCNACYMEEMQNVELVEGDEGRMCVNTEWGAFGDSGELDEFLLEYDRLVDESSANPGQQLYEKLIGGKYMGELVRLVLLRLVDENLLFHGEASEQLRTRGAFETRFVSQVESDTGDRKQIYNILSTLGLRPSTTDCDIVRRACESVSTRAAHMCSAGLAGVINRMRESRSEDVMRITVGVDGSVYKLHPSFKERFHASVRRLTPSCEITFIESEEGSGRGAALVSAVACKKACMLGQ
# Assay: Activation of human recombinant glucokinase expressed in Escherichia coli BL21(DE3) coexpressing G6PDH assessed as glucose 6-phosphate formation by spectrometric analysis
row,pEC50,SMILES
1,7.28,CC(C)=CCOc1cc(Oc2ccc(S(=O)(=O)N3CC[C@H](F)C3)cc2)cc(C(=O)Nc2nccs2)c1
2,6.58,CC(C)=CCOc1cc(Oc2ccc(S(=O)(=O)N3C[C@@H](C)O[C@@H](C)C3)cc2)cc(C(=O)Nc2ccn(C)n2)c1
3,6.53,CC(C)=CCOc1cc(Oc2ccc(S(=O)(=O)N3CCOCC3)cc2)cc(C(=O)Nc2ccn(C)n2)c1
4,7.20,CC(C)=CCOc1cc(Oc2ccc(S(=O)(=O)N3CC[C@H](F)C3)cc2)cc(C(=O)Nc2cc(C)n(C)n2)c1
5,6.92,CC(C)=CCOc1cc(Oc2ccc(S(=O)(=O)C3CC3)cc2)cc(C(=O)NC2=NC(=O)CS2)c1
6,7.08,CC(C)=CCOc1cc(Oc2ccc(S(=O)(=O)N3CC[C@H](F)C3)cc2)cc(C(=O)Nc2ccn(C)n2)c1
7,7.32,CC(C)=CCOc1cc(Oc2ccc(S(=O)(=O)N3CCOCC3)cc2)cc(C(=O)Nc2nccs2)c1
8,6.34,COC1CCN(S(=O)(=O)c2ccc(Oc3cc(OCC=C(C)C)cc(C(=O)Nc4cc(C)n(C)n4)c3)cc2)CC1
9,6.78,CC(C)=CCOc1cc(Oc2ccc(S(=O)(=O)C3CC3)cc2)cc(C(=O)Nc2cnc(C)cn2)c1
10,6.84,CC(C)=CCOc1cc(Oc2ccc(S(=O)(=O)N3CC4CCC(C3)O4)cc2)cc(C(=O)Nc2cc(C)n(C)n2)c1
11,6.60,CC(C)=CCOc1cc(Oc2ccc(S(=O)(=O)C3CC3)cc2)cc(C(=O)Nc2nc(-c3ccc(F)cc3)cs2)c1
12,7.11,CC(C)=CCOc1cc(Oc2ccc(S(=O)(=O)N3CC4CCC(C3)O4)cc2)cc(C(=O)Nc2ncc(F)s2)c1
13,7.02,CC(C)=CCOc1cc(Oc2ccc(S(=O)(=O)N3CCOCC3)cc2)cc(C(=O)Nc2cc(C)n(C)n2)c1
14,7.19,COC1CCN(S(=O)(=O)c2ccc(Oc3cc(OCC=C(C)C)cc(C(=O)Nc4ncc(F)s4)c3)cc2)CC1

# Molecular target: T2, Hexokinase-4 (Homo sapiens) (UniProt P35557)
# T2 sequence (whole entry): T1 sequence (P35557 whole entry)
# Assay: Activation of human recombinant glucokinase expressed in Escherichia coli BL21(DE3) coexpressing G6PDH assessed as glucose 6-phosphate formation by spectrometric analysis relative to control
# Method in brief: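 N-terminal His6-tagged human GK, expressed in E. coli BL21(DE3), purified on Ni-NTA. NADPH formation followed as rate of A340. Fold activation taken against DMSO control (100%), and maximum fold reported.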
row,fold change (FC),SMILES
1,1.9,CC(C)=CCOc1cc(Oc2ccc(S(=O)(=O)N3CC[C@H](F)C3)cc2)cc(C(=O)Nc2nccs2)c1
2,1.8,CC(C)=CCOc1cc(Oc2ccc(S(=O)(=O)N3C[C@@H](C)O[C@@H](C)C3)cc2)cc(C(=O)Nc2ccn(C)n2)c1
3,3,CC(C)=CCOc1cc(Oc2ccc(S(=O)(=O)N3CCOCC3)cc2)cc(C(=O)Nc2ccn(C)n2)c1
4,1.9,CC(C)=CCOc1cc(Oc2ccc(S(=O)(=O)N3CC[C@H](F)C3)cc2)cc(C(=O)Nc2cc(C)n(C)n2)c1
5,1.5,CC(C)=CCOc1cc(Oc2ccc(S(=O)(=O)C3CC3)cc2)cc(C(=O)NC2=NC(=O)CS2)c1
6,2.1,CC(C)=CCOc1cc(Oc2ccc(S(=O)(=O)N3CC[C@H](F)C3)cc2)cc(C(=O)Nc2ccn(C)n2)c1
7,2.1,CC(C)=CCOc1cc(Oc2ccc(S(=O)(=O)N3CCOCC3)cc2)cc(C(=O)Nc2nccs2)c1
8,1.8,COC1CCN(S(=O)(=O)c2ccc(Oc3cc(OCC=C(C)C)cc(C(=O)Nc4cc(C)n(C)n4)c3)cc2)CC1
9,1.6,CC(C)=CCOc1cc(Oc2ccc(S(=O)(=O)C3CC3)cc2)cc(C(=O)Nc2cnc(C)cn2)c1
10,1.5,CC(C)=CCOc1cc(Oc2ccc(S(=O)(=O)N3CC4CCC(C3)O4)cc2)cc(C(=O)Nc2cc(C)n(C)n2)c1
11,0.9,CC(C)=CCOc1cc(Oc2ccc(S(=O)(=O)C3CC3)cc2)cc(C(=O)Nc2nc(-c3ccc(F)cc3)cs2)c1
12,1.9,CC(C)=CCOc1cc(Oc2ccc(S(=O)(=O)N3CC4CCC(C3)O4)cc2)cc(C(=O)Nc2ncc(F)s2)c1
13,1.5,CC(C)=CCOc1cc(Oc2ccc(S(=O)(=O)N3CCOCC3)cc2)cc(C(=O)Nc2cc(C)n(C)n2)c1
14,1.7,COC1CCN(S(=O)(=O)c2ccc(Oc3cc(OCC=C(C)C)cc(C(=O)Nc4ncc(F)s4)c3)cc2)CC1
